Key:
[1] = folding enthalpy; higher = less favourable; fluorescence melt of hairpins on a sequencing array, two-state fit; conditions: sodium 0.088 M
Procedure, shortened: (§1)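 Cy3 signals were normalised both to pre-quench Cy3 and to control constructs. They came from library hairpins carrying annealed Cy3 and quencher oligos on a sequenced MiSeq flow cell, imaged in 50 mM Na-HEPES pH 8.0, 25 mM NaCl, in 2.5 °C steps up to 60 °C. Bootstrapped two-state fits gave melting temperature and folding enthalpy, and four replicates were combined by inverse variance. Fitted temperatures were then raised by 9.35 °C to match UV melts.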

[2] = melting temperature; fluorescence melt of hairpins on a sequencing array, two-state fit, raised by 9.35 °C to match UV melts; conditions: sodium 0.088 M
Procedure, shortened: as §1

Row | Sequence | folding enthalpy [1] | Tm [2]
1 | GATCTTGTTAAAGATC ((((((....)))))) | -156 kJ/mol | 53.7 °C
2 | GATCTTGTTAAGATC ((((((...)))))) | -126 kJ/mol | 45.8 °C
3 | GATCTTTAAGAAGATC ((((((....)))))) | -146 kJ/mol | 41.5 °C
4 | GATCTTTATGAAGATC ((((((....)))))) | -153 kJ/mol | 44.9 °C
5 | GATCTTTCAGAAGATC ((((((....)))))) | -143 kJ/mol | 44.3 °C
6 | GATCTTTCGAAAGATC ((((((....)))))) | -170 kJ/mol | 49.3 °C
7 | GATCTTTGGAAAGATC ((((((....)))))) | -132 kJ/mol | 42.7 °C
8 | GATCTTTGTCAAGATC ((((((....)))))) | -138 kJ/mol | 39.9 °C
9 | GATCTTTTGGAAGATC ((((((....)))))) | -143 kJ/mol | 44.3 °C
10 | GATGAACCGAAAGGTATC (((..(((....)))))) | -53.8 kJ/mol | 28.8 °C
11 | GATGAAGGAAACTTCATC (((((((....))))))) | -171 kJ/mol | 53.5 °C
12 | GATGAAGGAAACTTCGTC ((.((((....)))).)) | -113 kJ/mol | 42.4 °C
13 | GATGACGAAAGTCCATC ((((((....))).))) | -72 kJ/mol | 41.5 °C
14 | GATGACGAAAGTCGCATC ((((((....)))..))) | -46.3 kJ/mol | 30.8 °C
15 | GATGAGACGAAAGTCATC (((..(((....)))))) | -56.1 kJ/mol | 35.9 °C
16 | GATGAGCGAAAGCTAATC (((.(((....))).))) | -104 kJ/mol | 46.6 °C
17 | GATGAGGGAAACCCCATC ((((.((....)).)))) | -131 kJ/mol | 41.2 °C
18 | GATGAGGGAAACTTCATC (((((.(....).))))) | -105 kJ/mol | 37.1 °C
19 | GATGATGGAAACATCACC (.(((((....))))).) | -68.1 kJ/mol | 37.3 °C
20 | GATGCACCGAAAGGTATC (((..(((....)))))) | -39.4 kJ/mol | 29 °C
21 | GATGCAGGAAACCGCATC (((((.(....).))))) | -140 kJ/mol | 49.9 °C
22 | GATGCAGGAAACTGCACC (.(((((....))))).) | -53.1 kJ/mol | 40.5 °C
23 | GATGCCCGAAAGGGAATC (((.(((....))).))) | -158 kJ/mol | 53.9 °C

Row | Sequence | folding enthalpy [1] | Tm [2]
24 | GATGCCCGAAAGGGATC (((.(((....)))))) | -72.9 kJ/mol | 45 °C
25 | GATGCCGAAAGGCGAATC ((((((....)))..))) | -40.4 kJ/mol | 36.9 °C
26 | GATGCCGAAAGGCGTATC ((((((....)))..))) | -48.3 kJ/mol | 36.4 °C
27 | GATGCCGGAAACGACATC ((((.((....)).)))) | -160 kJ/mol | 48.2 °C
28 | GATGCCGGAAACGGTATC (((.(((....))).))) | -179 kJ/mol | 53.9 °C
29 | GATGCGACGAAAGTCATC (((..(((....)))))) | -54.5 kJ/mol | 27.8 °C
30 | GATGCGCGAAAGCGATC (((.(((....)))))) | -50.4 kJ/mol | 41.3 °C
31 | GATGCGGGAAACCGTATC (((.(((....))).))) | -144 kJ/mol | 50.3 °C
32 | GATGCTGGAAACGGCATC (((((.(....).))))) | -185 kJ/mol | 54.3 °C
33 | GATGGACGAAAGTCAATC (((.(((....))).))) | -110 kJ/mol | 48.1 °C
34 | GATGGAGGAAACTCCGTC ((.((((....)))).)) | -133 kJ/mol | 48.9 °C
35 | GATGGAGGAAACTTCATC ((((.((....)).)))) | -157 kJ/mol | 39.6 °C
36 | GATGGCGAAAGCCAATC ((((((....))).))) | -59 kJ/mol | 50.7 °C
37 | GATGGCGAAAGCCGAATC ((((((....)))..))) | -35 kJ/mol | 34.4 °C
38 | GATGGCGAAAGCCTAATC ((((((....)))..))) | -41.2 kJ/mol | 32 °C
39 | GATGGCGGAAACGCTATC (((.(((....))).))) | -114 kJ/mol | 52 °C
40 | GATGGGGCGAAAGCCATC (((..(((....)))))) | -50.2 kJ/mol | 38.1 °C
41 | GATGGGGGAAACCTCGTC ((.(.((....)).).)) | -83.6 kJ/mol | 33.2 °C
42 | GATGGTGCGAAAGCAATC (((..(((....)))))) | -37.1 kJ/mol | 28.7 °C
43 | GATGGTGGAAACACCGTC ((.((((....)))).)) | -99.1 kJ/mol | 53.6 °C
44 | GATGGTGGAAACACTATC (((.(((....))).))) | -130 kJ/mol | 43.1 °C
45 | GATGGTGGAAACGCTATC (((.(.(....).).))) | -67.9 kJ/mol | 31.3 °C
46 | GATGGTGGAAACGTCATC ((((..(....)..)))) | -82 kJ/mol | 33.3 °C

Row | Sequence | folding enthalpy [1] | Tm [2]
47 | GATGTCCGAAAGGAAATC (((.(((....))).))) | -100 kJ/mol | 43.6 °C
48 | GATGTCGGAAACAACATC (((((.(....).))))) | -121 kJ/mol | 35.7 °C
49 | GATGTCGGAAACGGTATC (((..((....))..))) | -88.7 kJ/mol | 31.6 °C
50 | GATGTGACGAAAGTCATC (((..(((....)))))) | -50.2 kJ/mol | 34.2 °C
51 | GATGTGCGAAAGCAATC (((.(((....)))))) | -47.5 kJ/mol | 38.2 °C
52 | GATGTGGGAAACTACATC (((((.(....).))))) | -153 kJ/mol | 44.9 °C
53 | GATGTTGGAAACAACATC (((((((....))))))) | -187 kJ/mol | 58.4 °C
54 | GATGTTGGAAACAGTATC (((..((....))..))) | -42.8 kJ/mol | 27 °C
55 | GATTAAGAAATTAATC ((((((....)))))) | -62.2 kJ/mol | 30.4 °C
56 | GATTAAGCGAAAGCTATC (((..(((....)))))) | -40.1 kJ/mol | 29.5 °C
57 | GATTAAGGAAACTTGATC (((.(((....))).))) | -111 kJ/mol | 30.3 °C
58 | GATTACCGAAAGGTGATC (((.(((....))).))) | -157 kJ/mol | 51.8 °C
59 | GATTACGAAAGTAATC ((((((....)))))) | -168 kJ/mol | 56.4 °C
60 | GATTACGAAAGTATGATC ((((((....)))..))) | -27.9 kJ/mol | 14.5 °C
61 | GATTACGGAAACGTAACC (.(((((....))))).) | -69.6 kJ/mol | 33.8 °C
62 | GATTATGAAAATAATC ((((((....)))))) | -123 kJ/mol | 40.1 °C
63 | GATTATGGAAACATAGTC ((.((((....)))).)) | -70.2 kJ/mol | 31.7 °C
64 | GATTCAGGAAACCGAATC (((((.(....).))))) | -110 kJ/mol | 36 °C
65 | GATTCAGGAAACTGAATC (((((((....))))))) | -154 kJ/mol | 55.7 °C
66 | GATTCCCGAAAGGGTATC (((.(((....))).))) | -97.8 kJ/mol | 45.6 °C
67 | GATTCCGAAAGGAATATC ((((((....)))..))) | -72.6 kJ/mol | 46.6 °C
68 | GATTCCGGAAACAGAATC (((((.(....).))))) | -97.9 kJ/mol | 32.1 °C

Reference: the array DNA melting data of Ke et al. (doi:10.1101/2024.01.08.574731)
